Tests used:
[1] = Clearance in beagle dog at 1 mg/kg, iv; type: ADME, organism-based, Canis lupus familiaris; design: dose 1 mg/kg, route intravenous; details: in vivo
[2] = Cmax in beagle dog at 5 mg/kg, po; type: ADME, organism-based, Canis lupus familiaris; design: dose 5 mg/kg, route oral; details: in vivo
[3] = test system: Hepatocyte; test: Prodrug activation in rat hepatocytes assessed as BMS-585248 formation; type: cell-based
Outline: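 In-house isolated rat hepatocytes incubated with prodrug (10 μM final) for 2 h at 37 °C in humidified 95/5% air/CO2; aliquots quenched in ice-cold acetonitrile, centrifuged, prodrug and parent quantified by LC/MS/MS.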

[4] = test system: Human immunodeficiency virus 1; test: Antiviral activity against HIV1; type: functional, organism-based
[5] = Prodrug activation in Tris-HCl buffer assessed as BMS-585248 formation at pH 7.4
Outline: (§1)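 Prodrug at 10 μM final incubated 60 min at 37 °C in Tris-HCl buffer pH 7.4, rat blood or rat plasma, aerobic. Aliquots quenched with equal volume ice-cold acetonitrile, centrifuged, supernatant analysed by LC/MS/MS for prodrug and parent.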

[6] = test system: Blood; test: Prodrug activation in rat blood assessed as BMS-585248 formation; type: tissue-based; outline: as §1
[7] = Permeability across human Caco2 cells; type: ADME, cell-based; details: Caco-2, read-out: permeability
[8] = Half life in beagle dog at 1 mg/kg, iv; type: ADME, organism-based, Canis lupus familiaris; design: dose 1 mg/kg, route intravenous; details: in vivo
[9] = Aqueous solubility of the compound; type: physicochemical
[10] = test system: Liver; test: Prodrug activation in rat liver cytosol assessed as BMS-585248 formation; type: tissue-based
Outline: (§2)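 Rat liver cytosol (2 mg/mL) or microsomes (1 mg/mL) incubated with prodrug (10 μM final) and 1 mM NADPH up to 2 h at 37 °C, shaking; anaerobic runs used nitrogen-purged 0.1 M phosphate buffer with 10 mM MgCl2 under humidified nitrogen for 60 min. Acetonitrile quench, LC/MS/MS of prodrug and parent.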

[11] = test system: Plasma; test: Prodrug activation in rat plasma assessed as BMS-585248 formation; type: cell-free; outline: as §1
[12] = Volume of distribution in beagle dog at 1 mg/kg, iv; type: ADME, organism-based, Canis lupus familiaris; design: dose 1 mg/kg, route intravenous; details: in vivo
[13] = test system: Canis familiaris; test: AUC in beagle dog assessed as BMS-585248 level at 5 mg/kg, po; type: ADME, organism-based, Canis lupus familiaris, Plasma; design: dose 5 mg/kg, route oral; details: in vivo
[14] = AUC in beagle dog at 5 mg/kg, po; type: ADME, organism-based, Canis lupus familiaris; design: dose 5 mg/kg, route oral; details: plasma
[15] = test system: Liver microsomes; test: Prodrug activation in rat liver microsomes assessed as BMS-585248 formation; design: species or system Microsome; outline: as §2
[16] = test system: Rattus norvegicus; test: Cmax in Sprague-Dawley rat assessed as BMS-585248 level at 5 mg/kg, po; type: ADME, organism-based; design: dose 5 mg/kg, route oral; details: in vivo
Outline: (§3)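 Oral dose escalation in male rats, groups of three, dosed by gavage from solutions in water with 0.5% methylcellulose: prodrug trifluoroacetate salt at 5, 25 and 200 mg/kg; parent at 15, 75 and 200 mg/kg. Plasma analysed by LC/MS/MS; noncompartmental PK.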

[17] = test system: Rattus norvegicus; test: Total AUC in Sprague-Dawley rat assessed as BMS-585248 level at 25 mg/kg, po; type: ADME, organism-based; design: time AUCmax, dose 25 mg/kg, route oral; details: in vivo; outline: as §3
[18] = AUC in Sprague-Dawley rat at 1 mg/kg, iv; type: ADME, organism-based; design: dose 1 mg/kg, route intravenous; details: plasma
Outline: (§4)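 Male rats, groups of three; prodrug trifluoroacetate salt given by IV bolus (1 mg/kg) or oral gavage (5 mg/kg) after overnight fast, both from a 1 mg/mL solution in PEG-400/ethanol 90/10 v/v. Plasma sampled up to 24 h, stored at −20 °C, parent and prodrug quantified by LC/MS/MS; noncompartmental analysis.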

[19] = test system: Rattus norvegicus; test: Total AUC in Sprague-Dawley rat assessed as BMS-585248 level at 200 mg/kg, po; type: ADME, organism-based; design: time AUCmax, dose 200 mg/kg, route oral; details: in vivo; outline: as §3
[20] = test system: Rattus norvegicus; test: AUC in Sprague-Dawley rat assessed as BMS-585248 level at 1 mg/kg, iv; type: ADME, organism-based, Plasma; design: dose 1 mg/kg, route intravenous; details: in vivo; outline: as §4
[21] = test system: Rattus norvegicus; test: Total AUC in Sprague-Dawley rat assessed as BMS-585248 level at 5 mg/kg, po; type: ADME, organism-based; design: dose 5 mg/kg, route oral, time AUCmax; details: in vivo; outline: as §3
[22] = Cmax in Sprague-Dawley rat at 5 mg/kg, po after 6 hrs; type: ADME, organism-based; design: dose 5 mg/kg, route oral; details: in vivo
[23] = Half life in Sprague-Dawley rat at 1 mg/kg, iv; type: ADME, organism-based; design: dose 1 mg/kg, route intravenous; details: in vivo; outline: as §4
[24] = test system: Rattus norvegicus; test: Cmax in bacitracin, neomycin sulfate and tetracycline treated Sprague-Dawley rat assessed as BMS-585248 level at 5 mg/kg, po; type: ADME, organism-based; design: dose 5 mg/kg, route oral; details: in vivo
Outline: (§5)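 Male rats (n = 3 per group) pretreated 2 days with saline or an antibiotic mix (bacitracin 400 mg/kg BID, neomycin sulfate 400 mg/kg BID, tetracycline 200 mg/kg), then given prodrug 5 mg/kg orally. Plasma to 24 h, stored −20 °C, LC/MS/MS quantitation of prodrug and parent.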

[25] = test system: Rattus norvegicus; test: AUC in Sprague-Dawley rat assessed as BMS-585248 level at 5 mg/kg, po; type: ADME, organism-based, Plasma; design: dose 5 mg/kg, route oral; details: in vivo; outline: as §4
[26] = AUC in Sprague-Dawley rat at 5 mg/kg, po; type: ADME, organism-based; design: dose 5 mg/kg, route oral; details: plasma; outline: as §4
[27] = test system: Rattus norvegicus; test: Prodrug conversion in Sprague-Dawley rat assessed as BMS-585248 level at 1 mg/kg, iv after 5 mins; type: ADME, organism-based; design: dose 1 mg/kg, route intravenous; details: in vivo; outline: as §4
[28] = Cmax in dual cannulated portal vein Sprague-Dawley rat at 5 mg/kg, po; type: ADME, organism-based; design: dose 5 mg/kg, route oral
[29] = Volume of distribution in Sprague-Dawley rat at 1 mg/kg, iv; type: ADME, organism-based; design: dose 1 mg/kg, route intravenous; details: in vivo; outline: as §4
[30] = test system: Rattus norvegicus; test: AUClast in Sprague-Dawley rat assessed as BMS-585248 level at 5 mg/kg, po; type: ADME, organism-based, Plasma; design: time 0 - last, dose 5 mg/kg, route oral; details: in vivo; outline: as §5
[31] = Clearance in Sprague-Dawley rat at 1 mg/kg, iv; type: ADME, organism-based; design: dose 1 mg/kg, route intravenous; details: in vivo; outline: as §4
[32] = Drug excretion in bile duct cannulated Sprague-Dawley rat urine at 1 mg/kg, iv up to 2 hrs; type: ADME, organism-based; design: dose 1 mg/kg, route intravenous; details: read-out: Drug excretion
Outline: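 Bile duct/jugular vein cannulated male rats (n = 3) given prodrug 1 mg/kg IV; plasma, bile and urine collected up to 6 h. Biotransformation profiled by UPLC on C18 at 40 °C with gradient elution, positive electrospray full-scan MS and data-dependent MS/MS; relative percentages of prodrug, N-acetyl conjugate and parent reported.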

[33] = AUC in dual cannulated portal vein Sprague-Dawley rat at 5 mg/kg, po; type: ADME, organism-based; design: dose 5 mg/kg, route oral; details: plasma
[34] = test system: Rattus norvegicus; test: Cmax in Sprague-Dawley rat assessed as BMS-585248 level at 25 mg/kg, po; type: ADME, organism-based; design: dose 25 mg/kg, route oral; details: in vivo; outline: as §3
[35] = test system: Rattus norvegicus; test: Cmax in Sprague-Dawley rat assessed as BMS-585248 level at 5 mg/kg, po after 6 hrs; type: ADME, organism-based; design: dose 5 mg/kg, route oral; details: in vivo
[36] = test system: Rattus norvegicus; test: Cmax in Sprague-Dawley rat assessed as BMS-585248 level at 200 mg/kg, po; type: ADME, organism-based; design: dose 200 mg/kg, route oral; details: in vivo; outline: as §3
[37] = test system: Rattus norvegicus; test: AUClast in bacitracin, neomycin sulfate and tetracycline treated Sprague-Dawley rat assessed as BMS-585248 level at 5 mg/kg, po; type: ADME, organism-based, Plasma; design: dose 5 mg/kg, route oral, time 0 - last; details: in vivo; outline: as §5
[38] = test system: Rattus norvegicus; test: Cmax in dual cannulated portal vein Sprague-Dawley rat assessed as BMS-585248 level at 5 mg/kg, po; type: ADME, organism-based; design: dose 5 mg/kg, route oral; details: in vivo
[39] = test system: Rattus norvegicus; test: AUC in dual cannulated portal vein Sprague-Dawley rat assessed as BMS-585248 level at 5 mg/kg, po; type: ADME, organism-based, Plasma; design: dose 5 mg/kg, route oral; details: in vivo
[40] = AUClast in bacitracin, neomycin sulfate and tetracycline treated Sprague-Dawley rat at 5 mg/kg, po; type: ADME, organism-based; design: time 0 - last, dose 5 mg/kg, route oral; details: plasma; outline: as §5
[41] = Total AUC in Sprague-Dawley rat at 75 mg/kg, po; type: ADME, organism-based; design: time AUCmax, dose 75 mg/kg, route oral; details: in vivo; outline: as §3
[42] = Cmax in Sprague-Dawley rat at 200 mg/kg, po; type: ADME, organism-based; design: dose 200 mg/kg, route oral; details: in vivo; outline: as §3
[43] = test system: Rattus norvegicus; test: Cmax in bacitracin, neomycin sulfate and tetracycline treated Sprague-Dawley rat at 5 mg/kg, po; type: ADME, organism-based; design: dose 5 mg/kg, route oral; details: in vivo; outline: as §5
[44] = Cmax in Sprague-Dawley rat at 15 mg/kg, po; details: in vivo
[45] = Cmax in Sprague-Dawley rat at 75 mg/kg, po; type: ADME, organism-based; design: dose 75 mg/kg, route oral; details: in vivo; outline: as §3
[46] = Total AUC in Sprague-Dawley rat at 200 mg/kg, po; type: ADME, organism-based; design: time AUCmax, dose 200 mg/kg, route oral; details: in vivo; outline: as §3
[47] = AUClast in Sprague-Dawley rat at 5 mg/kg, po; type: ADME, organism-based; design: time 0 - last, dose 5 mg/kg, route oral; details: plasma; outline: as §5
[48] = Total AUC in Sprague-Dawley rat at 15 mg/kg, po; details: in vivo

## N[n+]1ccn(-c2ncc(F)c3c(C(=O)C(=O)N4CCN(C(=O)c5ccccc5)CC4)c[nH]c23)n1.[Cl-]
[1]
  clearance: 13.8 mL/min/kg
[2]
  Cmax: 139 nM
[3]
  Drug metabolism: Not Active
[4]
  EC50: 1.76 nM
[5]
  Drug metabolism: Not Active
[6]
  Drug metabolism: Not Active
[7]
  Papp: 1.5 ×10⁻⁶ cm/s
[8]
  half-life: 54 min
[9]
  solubility: 1760 µg/mL
[10]
  Drug metabolism: Not Active
[11]
  Drug metabolism: Not Active
[12]
  Vd: 0.3 L/kg
[13]
  AUC: 8.064 µM·h
[14]
  AUC: 0.217 µM·h
[15]
  Drug metabolism: Not Active

## N[n+]1ccn(-c2ncc(F)c3c(C(=O)C(=O)N4CCN(C(=O)c5ccccc5)CC4)c[nH]c23)n1.O=C([O-])C(F)(F)F
[16]
  Cmax: 1300 nM
[17]
  AUC: 72 µM·h
[18]
  AUC: 1.55 µM·h
[19]
  AUC: 996 µM·h
[20]
  AUC: 3.22 µM·h
[21]
  AUC: 8 µM·h
[22]
  Cmax: 23 nM
[23]
  half-life: 18 min
[24]
  Cmax: 79 nM
[25]
  AUC: 28.098 µM·h
[26]
  AUC: 0.0208 µM·h
[27]
  Drug metabolism: Active
[28]
  Cmax: 74 nM
[29]
  Vd: 0.29 L/kg
[30]
  AUClast: 0.112 µM·h
[31]
  clearance: 23 mL/min/kg
[32]
  dose excreted at 2 h: 80%
[33]
  AUC: 0.035 µM·h
[34]
  Cmax: 12000 nM
[35]
  Cmax: 3120 nM
[36]
  Cmax: 77000 nM
[37]
  AUClast: 0.148 µM·h
[38]
  Cmax: 2140 nM
[39]
  AUC: 23.873 µM·h

## CC(=O)N[n+]1ccn(-c2ncc(F)c3c(C(=O)C(=O)N4CCN(C(=O)c5ccccc5)CC4)c[nH]c23)n1
[32]
  dose excreted at 2 h: 16.5%

## O=C(C(=O)N1CCN(C(=O)c2ccccc2)CC1)c1c[nH]c2c(-n3ccnn3)ncc(F)c12
[40]
  AUC(0-t): 13.8 µM·h
[41]
  AUC: 115 µM·h
[4]
  EC50: 0.06 nM
[42]
  Cmax: 11000 nM
[43]
  Cmax: 18 nM
[44]
  Cmax: 6600 nM
[45]
  Cmax: 8400 nM
[46]
  AUC: 145 µM·h
[32]
  dose excreted at 2 h: 3.5%
[47]
  AUC(0-t): 47.5 µM·h
[48]
  AUC: 42 µM·h

Source: ChEMBL document CHEMBL2311424, “Inhibitors of human immunodeficiency virus type 1 (HIV-1) attachment 13. Synthesis and profiling of a novel amminium prodrug of the HIV-1 attachment inhibitor BMS-585248” (J Med Chem, 2013)
